Hits are enriched below; roughly 2.4% of the tested compounds scored in any of these assays.
CTSL1 counter = cathepsin L1 inhibition, PFM18AAP counter-screen; 300,000 tested, 0.49% active; recombinant F. hepatica cathepsin L1, Z-Leu-Arg-MCA fluorescence; AID 1906; inhibition, % at 5.96 µM;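 active means inhibition above the mean of all tested compounds plus 3 SD, set per screening campaign, cut at about 17% in these data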
pCIP destab = lowers stability of the mouse p/CIP coactivator protein | Q05BA5 | F442A p/CIP-EGFP cells, EGFP fluorescence, 16 h | decrease of EGFP signal, % at 10 µM | 290,000 tested, 0.01% active | AID 1984;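 active means EGFP signal decrease of at least 30% at 10 µM or well 3 SD below plate mean, unless failing retest; inactive means the rest, including hits failing retest or dose response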
T cruzi repl = blocks replication of Trypanosoma cruzi. T. cruzi beta-gal in NIH3T3, luminescence, 90 h. inhibition, % (concentration not given with the values). 300,000 tested, 1.4% active. AID 1885;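 active means mean inhibition across valid replicates above about 55%, limit read from the data; inconclusive means mean below that limit but half or more replicates reach it; inactive means mean below it, under half of replicates reach it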;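 further: signal also drops with host cell toxicity which is not excluded here; higher percent means less beta-gal luminescence so fewer parasites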
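Assay system: NIH/3T3 host cells with β-galactosidase reporter T. cruzi; input: 5,000 host fibroblasts per well; compound: single 50 nL compound addition per well in DMSO; timing: ≥90 h infection period, 3 h prior cell attachment; measured by: GalScreen β-gal luminescence, detergent lysis, 60 min; evaluation: percent inhibition of parasite-derived β-gal signal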
H9c2 protect = protects H9c2 cardiomyocytes from peroxide injury; protection from H2O2 cell death, % at 20 µM; AID 588492; 360,000 tested, 0.63% active; H2O2 injury protection, ATPLite, 2 h;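 active means compounds giving at least 50% protection of heart cells from peroxide-induced death in the single-dose screen, raw or plate-pattern-corrected value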
JMJD2C inh = inhibitors of human GASC-1 (JMJD2C) demethylase; GST-JMJD2C(1-420) H3K9me3 demethylation, DELFIA europium; inhibition, % at 2.35 µM; 330,000 tested, 0.069% active; AID 2099;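 active means more than half of a compound's replicate wells show inhibition beyond 50%, single wells judged on their own value; inconclusive means some, but no more than half, of replicates pass 50% inhibition; inactive means no replicate passes 50% inhibition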;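 further: signal counts dimethyl H3K9 product captured on neutravidin plate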
Target sequence (Q9H3R0 1-420 limits assumed): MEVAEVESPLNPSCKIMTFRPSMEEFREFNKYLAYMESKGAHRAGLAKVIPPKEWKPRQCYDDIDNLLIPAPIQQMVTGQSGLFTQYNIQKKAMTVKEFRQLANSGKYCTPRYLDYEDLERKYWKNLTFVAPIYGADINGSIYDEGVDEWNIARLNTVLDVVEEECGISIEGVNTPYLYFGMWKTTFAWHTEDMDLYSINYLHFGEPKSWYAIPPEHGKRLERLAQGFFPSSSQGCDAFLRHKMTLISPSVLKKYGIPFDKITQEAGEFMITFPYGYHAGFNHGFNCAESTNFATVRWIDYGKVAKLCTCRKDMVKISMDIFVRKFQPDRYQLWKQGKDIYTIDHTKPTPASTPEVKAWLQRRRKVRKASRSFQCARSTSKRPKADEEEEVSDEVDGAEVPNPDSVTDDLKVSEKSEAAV
PP5 inh = blocks human protein phosphatase 5 activity; P53041; inhibition, % at 6.7 µM; AID 1987; purified PP5c, OMFP substrate fluorescence; 320,000 tested, 0.18% active;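 active means inhibition above the campaign's mean inhibition across all tested compounds plus 3 SD, cut at about 9.5% in these data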
Of the large screens only hits and unclear results are named; the others gave an inactive call.

COCCCNC(=O)c1cc2cc(Br)ccc2oc1=O	none (no result: T cruzi repl, JMJD2C inh)
CCOc1cccc(/C=C/c2ccc3cccc(O)c3n2)c1OC	T cruzi repl 84
Oc1oc(-c2ccccc2)nc1/C=N/c1nccs1	CTSL1 counter 45.0
C=CCCN(Cc1ccccc1)S(=O)(=O)c1cc(Br)ccc1Br	none (no result: CTSL1 counter, pCIP destab, T cruzi repl)
COc1ccccc1C(=O)NCC(=O)N/N=C/c1cc(Br)ccc1OC(=O)/C=C\c1ccco1	H9c2 protect 88.1
CCOc1ccc(Br)cc1S(=O)(=O)Nc1ccc(Cl)c(S(=O)(=O)N(CC)c2ccccc2)c1	CTSL1 counter 16.7
CN(C)c1ccc(C(=S)N2CCN(S(=O)(=O)c3ccccc3)CC2)cc1	T cruzi repl 56
Cc1ccc(N=CC=C2OC(C)(C)C(C)(C)O2)c(C)c1	none
COc1ccccc1N=CC=C1OC(C)(C)C(C)(C)O1	T cruzi repl 59
Cc1ccc(C2=N/C(=C\c3c(C)nn(-c4ccccc4)c3N3CCCC3)C(=O)O2)cc1	CTSL1 counter 55.4
Cc1ccc(C[n+]2cccc(-c3ccccc3)c2)c(C)c1	T cruzi repl 72.1
O=C(CN1CCC(c2nc3ccccc3s2)CC1)NCc1cccs1	T cruzi repl 68
CCN(CC1CCCN(CCc2cccc(OC)c2)C1)C(=O)c1ccoc1C (configuration not stated)	none (no result: CTSL1 counter, PP5 inh)
O=C(Oc1ccc(Br)cc1C(=S)N1CCOCC1)c1ccc([N+](=O)[O-])cc1[N+](=O)[O-]	none
Cc1cc(C)nc(N/N=C/c2cc3c(cc2[N+](=O)[O-])OCO3)n1	none
NNC(=O)C1COc2cc3ccccc3cc2O1 (configuration not stated)	none
CCCCCCOc1ccc(/C(C)=N/NC2=NCCN2)cc1[N+](=O)[O-]	T cruzi repl 65.5
CCOC(=O)C1=c2s/c(=C\c3ccncc3)c(=O)n2C(N)=C(C(=O)OC)C1c1ccncc1 (configuration not stated)	H9c2 protect 68
O=C(CSc1ccc2ccccc2n1)N/N=C/c1ccc(O)cc1	none
CCOC(=O)c1sc2c(c1C)c(=O)n(Cc1ccccc1)c(=O)n2CCN(C)C	T cruzi repl 58.6
CCN(CC(=O)Nc1cc(Cl)ccc1C)C(=O)CCc1nc2ccccc2c(=O)[nH]1	H9c2 protect 69 (no result: CTSL1 counter, pCIP destab, T cruzi repl)
Cc1ccc(S(=O)(=O)N2CCOCC2)cc1NC(=O)c1cc(-c2ccccn2)nc2ccccc12	none
Cc1ccc(C(=O)Nc2ccc(C(=O)N/N=C/c3ccccn3)cc2)cc1	CTSL1 counter 18.8
CCOC(=O)Cc1csc(NC(=O)c2ccc3ccccc3n2)n1	none
Cc1ccsc1CN(C)C(=O)CN1C(=O)NC2(CCCCC2C)C1=O (configuration not stated)	none (no result: CTSL1 counter, pCIP destab, T cruzi repl)
Cc1onc(-c2ccc(Cl)cc2Cl)c1-c1csc(N/N=C/c2ccccc2Cl)n1	T cruzi repl 62.0
CC(C)C(NS(=O)(=O)c1cccs1)C(=O)NCCN1CCN(c2ccccc2)CC1 (configuration not stated)	CTSL1 counter 48
O=C(CNC(=O)c1ccccc1)N/N=C/c1cc(Br)ccc1O	H9c2 protect 58.6
COC(=O)CN(C)C(=O)c1cccc(OC2CCN(S(=O)(=O)N(C)C)CC2)c1	none
COc1ccc(-c2ccc(C(=O)Nc3cccc(C(F)(F)F)c3)c3occc23)c(C)c1	none (no result: CTSL1 counter, pCIP destab, T cruzi repl, JMJD2C inh, PP5 inh)
C[C@H](NC(=O)c1nc[nH]c1C(=O)NCC(=O)OCc1ccccc1)C(=O)OCc1ccccc1	H9c2 protect 77
O=C(c1cccc(C(F)(F)F)c1)C1CCCN(Cc2ccc(OCCO)cc2)C1 (configuration not stated)	T cruzi repl 62.7
O=C(/C=C/c1ccc(Cl)c([N+](=O)[O-])c1)Nc1cccc(NC(=O)c2ccco2)c1	H9c2 protect 88
CON(C)C(=O)CC(CNC(=O)OC(C)(C)C)c1ccc(Cl)cc1 (configuration not stated)	none (no result: CTSL1 counter, pCIP destab, T cruzi repl, PP5 inh)
Cc1onc(-c2c(F)cccc2Cl)c1C(=O)O/N=C(\N)c1ccc([N+](=O)[O-])o1	T cruzi repl 59.6
CCOP(=O)(OCC)c1nc(-c2cccc3ccccc23)oc1NCc1ccccc1	none
CCC(=O)N1CCN(c2ccc(NC(=O)c3cc4ccccc4o3)cc2Cl)CC1	H9c2 protect 53
COc1ccccc1N1CCN(C(=O)c2ccc3nc(-c4ccco4)c(-c4ccco4)nc3c2)CC1	H9c2 protect 63.5
Cn1c(=O)n(CCCO)c(=O)c2c1nc1n2CCCN1Cc1ccccc1	none
CCCCc1ccc(NC(=S)NCc2cccc(OC)c2)cc1	T cruzi repl 56.3
Cc1c(Cl)cccc1NC(=S)N(Cc1cccnc1)Cc1ccccc1Cl	T cruzi repl 75
CC(C)Oc1cccc(C(=O)C2CCCN(Cc3ccc(Oc4ncccn4)cc3)C2)c1 (configuration not stated)	T cruzi repl 66.5
CC(=O)Nc1ccc(S(=O)(=O)N(Cc2ccco2)Cc2cc3ccccc3[nH]c2=O)cc1	H9c2 protect 58.4
CN(C(=O)c1cc2c(=O)n3ccccc3nc2n1C)C1CCCCC1	CTSL1 counter 18.0
Brc1ccc(C2C3=C(Nc4ncnn42)c2ccccc2OC3c2ccncc2)cc1 (configuration not stated)	T cruzi repl 60
CCn1nc(C)cc1-c1nnc(Sc2ncc([N+](=O)[O-])s2)n1C	T cruzi repl 61.4
O=C(CNC(=O)c1nc[nH]c1C(=O)NCC(=O)OCc1ccccc1)OCc1ccccc1	H9c2 protect 96.4
COc1ccc(/C(N)=N/OC(=O)c2ccc3c(c2)OCO3)cc1OC	T cruzi repl 57.2
Cc1cccc(C)c1OCCn1nc(C(=O)O)c2ccccc2c1=O	H9c2 protect 57.2
C[C@H](NC(=O)c1ccco1)C(=O)Nc1nc(-c2ccccn2)cs1	none (no result: CTSL1 counter, pCIP destab, T cruzi repl, JMJD2C inh, PP5 inh)
N#C/C(=C/c1ccc(N2CCCCC2)cc1)c1cccc(F)c1	none
Cc1ccc2nc(NC(=O)c3cccc(-c4cc5ccccc5oc4=O)c3)sc2c1	T cruzi repl 63.7 (no result: H9c2 protect)
O=C(NCc1ccc(Cl)cc1)C1CCCN1C(=O)Nc1ccccc1 (configuration not stated)	none
Oc1ccc(CN2CCCc3ccccc32)c2cccnc12	H9c2 protect 56
